The results in this text go back to ChEMBL document CHEMBL4190361, “Discovery of New Selenoureido Analogues of 4-(4-Fluorophenylureido)benzenesulfonamide as Carbonic Anhydrase Inhibitors” (ACS Med Chem Lett, 2017).

For one experiment, the target named is Carbonic anhydrase 9 (Homo sapiens, UniProt Q16790).
Experiment [1] deals with PC-3. The experiment can be described thus: Cytotoxicity against human PC3 cells assessed as reduction in cell viability at 30 to 300 uM after 48 hrs under normoxic condition by MTT assay. Type of experiment: functional, cell-based. The method, boiled down:
(§1)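 Cells plated at 1 × 10^4/well and exposed to test agents at 30, 100 and 300 μM for 48 h, in normoxia (20% O2) or hypoxia (0.1% O2). Viability is expressed relative to untreated control set at 100%, as mean ± SEM of three experiments.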
For orientation: Tetrazolium assays rely on reduction of a dye to a coloured formazan, in cell work by metabolically active cells.

The test system of experiment [2] is PC-3. As to the kind of experiment: Cytotoxicity against human PC3 cells assessed as reduction in cell viability at 30 to 300 uM after 48 hrs under hypoxic condition by MTT assay. In kind it is functional, cell-based. The method, boiled down:
as §1

Experiment [3] relates to MDA-MB-231. The experiment can be described thus: Cytotoxicity against human MDA-MB-231 cells assessed as reduction in cell viability at 30 to 100 uM after 48 hrs under normoxic condition by MTT assay. Type of experiment: functional, cell-based. In short, it runs like this:
as §1

Experiment [4] concerns MDA-MB-231. As to the kind of experiment: Cytotoxicity against human MDA-MB-231 cells assessed as reduction in cell viability at 30 to 100 uM after 48 hrs under hypoxic condition by MTT assay. Type of experiment: functional, cell-based. In short, it runs like this: as §1
In experiment [5] the test system is MDA-MB-231. The experiment can be described thus: Cytotoxicity against human MDA-MB-231 cells assessed as reduction in cell viability at 300 uM after 48 hrs under normoxic condition by MTT assay. In kind it is functional, cell-based. The method, boiled down: as §1
Experiment [6] has as its system MDA-MB-231. The experiment can be described thus: Cytotoxicity against human MDA-MB-231 cells assessed as reduction in cell viability at 300 uM after 48 hrs under hypoxic condition by MTT assay. In kind it is functional, cell-based. The method, boiled down: as §1
Experiment [7] concerns HT-29. The experiment can be described thus: Cytotoxicity against human HT-29 cells assessed as reduction in cell viability at 30 to 300 uM after 48 hrs under normoxic condition by MTT assay. Type of experiment: functional, cell-based. In short, it runs like this:
as §1

The subject of experiment [8] is HT-29. As to the kind of experiment: Cytotoxicity against human HT-29 cells assessed as reduction in cell viability at 30 to 300 uM after 48 hrs under hypoxic condition by MTT assay. Type of experiment: functional, cell-based. In short, it runs like this:
as §1

A short description of experiment [9]: Gpx-like activity of the compound assessed as H2O2 reduction by measuring DTT oxidation measured within 35 mins by 1H-NMR analysis. Type of experiment: functional. In short, it runs like this: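 Oxidation of reduced DTT followed by 1H NMR, with DTTred and DTTox populations taken from signal integration. Catalyst loading 10%. Control run without catalyst, with (PhSe)2 as a standard comparator. T50 is the time to halve the initial DTTred. Mean ± SD of three separate experiments.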

Experiment [10] is described as follows: Gpx-like activity of the compound assessed as GSH-mediated H2O2 reduction by measuring NADPH consumption measured within 100 secs by UV spectroscopic analysis. Type of experiment: functional. The method, boiled down: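 NADPH-coupled GPx assay with GSH as substrate and H2O2 as oxidant, with glutathione reductase. Initial conditions: NADPH 0.6 mM, GSH 2.0 mM, H2O2 5 mM, GR 8 units/mL, catalyst 0.2 mM, pH 7.4 phosphate buffer, room temperature. Read-out is the absorbance decrease at 340 nm from NADPH consumption. Mean ± SD of three experiments.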

The subject of experiment [11] is MDA-MB-231. As to the kind of experiment: Cytotoxicity against human MDA-MB-231 cells assessed as reduction in cell viability at 30 uM after 48 hrs under normoxic condition by MTT assay. Type of experiment: functional, cell-based. In short, it runs like this: as §1
Experiment [12] has as its system PC-3. The experiment can be described thus: Cytotoxicity against human PC3 cells assessed as reduction in cell viability at 300 uM after 48 hrs under normoxic condition by MTT assay. In kind it is functional, cell-based. In short, it runs like this:
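PC3 human prostate cancer cells seeded at 1 × 10^4/well and exposed for 48 h under normoxia (20% O2). The same run also used hypoxia (0.1% O2). Compounds tested at 30, 100 and 300 μM. Viability is expressed relative to untreated control set at 100%. Mean ± SEM of three experiments.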

pKi: −log10 of the molar value. The source made the active and inactive calls. The calls are words filed in the database; no cut-off is given here.

Turning to `COc1ccccc1NC(=[Se])NCCc1ccc(S(N)(=O)=O)cc1`, on Carbonic anhydrase 9, the pKi (commonly the negative decadic logarithm of the Ki, by convention in mol/L) is 8.51.

At Carbonic anhydrase 9, `NS(=O)(=O)c1ccc(NC(=[Se])Nc2ccccc2F)cc1` showed a pKi of 8.24.

`NS(=O)(=O)c1ccc(CCNC(=[Se])Nc2ccc3ccccc3c2)cc1` had a pKi on Carbonic anhydrase 9 of 7.03.

Turning to `NS(=O)(=O)c1ccc(CCNC(=[Se])Nc2cccc(C(F)(F)F)c2)cc1`, the pKi at Carbonic anhydrase 9 was 8.24. This pKi lies 1.21 log units higher than the previous one.

In the case of `NS(=O)(=O)c1ccc(CCNC(=[Se])Nc2ccccc2)cc1`, the pKi on Carbonic anhydrase 9 was 8.28.

As for `NS(=O)(=O)c1ccc(CCNC(=[Se])Nc2ccccc2F)cc1`, the pKi at Carbonic anhydrase 9 was 8.06. Further, the outcome in the experiment on PC-3 [1], in the experiment with PC-3 [2], in the experiment with MDA-MB-231 [5] and in the experiment with MDA-MB-231 [6] was Active. Further, the result with MDA-MB-231 [3], with MDA-MB-231 [4], with HT-29 [7] and with HT-29 [8] was inactive.

`NS(=O)(=O)c1ccc(NC(=[Se])Nc2ccc(F)cc2)cc1`: the pKi at Carbonic anhydrase 9 was 7.20. In addition, the outcome (in experiment [9]; in [10]; with PC-3 [1]; in the experiment on PC-3 [2]; in the experiment on MDA-MB-231 [11]) was Active. The result in the experiment on HT-29 [7] and in the experiment with HT-29 [8] was inactive.

With `NS(=O)(=O)c1ccc(NC(=[Se])Nc2cccc(C(F)(F)F)c2)cc1`, the pKi on Carbonic anhydrase 9 was 7.80.

Molecule `NS(=O)(=O)c1ccc(CCNC(=[Se])Nc2ccccc2Cl)cc1` showed a pKi at Carbonic anhydrase 9 of 8.32. Compared with the last molecule, the pKi is 0.52 log units higher.

Consider `NS(=O)(=O)c1cccc(NC(=[Se])Nc2ccccc2)c1`, for which the pKi on Carbonic anhydrase 9 is 6.48.

Turning to `NS(=O)(=O)c1cccc(NC(=[Se])Nc2ccc(F)cc2)c1`, the pKi on Carbonic anhydrase 9 is 7.01. Compared with the last molecule, the pKi is 0.53 log units higher.

`NS(=O)(=O)c1ccc(NC(=S)Nc2ccc(F)cc2)cc1` showed a pKi at Carbonic anhydrase 9 of 7.49. The outcome in experiment [9] and in experiment [10] was inactive.

In the case of `NS(=O)(=O)c1ccc(NC(=[Se])Nc2ccccc2)cc1`, the pKi on Carbonic anhydrase 9 was 7.10.

On to `NS(=O)(=O)c1ccc(CCNC(=[Se])Nc2ccc(Br)cc2)cc1`, for which the pKi on Carbonic anhydrase 9 is 8.32.

The molecule `NS(=O)(=O)c1ccc(NC(=[Se])Nc2ccccc2Cl)cc1` had a pKi on Carbonic anhydrase 9 of 8.41.

As to `NS(=O)(=O)c1ccc(NC(=O)Nc2ccc(F)cc2)cc1`, the result in [9] and in [10] was inactive. For the same molecule, the result in the experiment on PC-3 [12], with MDA-MB-231 [11], in the experiment on HT-29 [7] and with HT-29 [8] was Active.

As to `NS(=O)(=O)c1ccc(CCNC(=[Se])Nc2ccc(I)cc2)cc1`, the pKi at Carbonic anhydrase 9 is 7.26. Further, the outcome in the experiment on PC-3 [1], in the experiment on PC-3 [2], in the experiment with MDA-MB-231 [3], in the experiment on MDA-MB-231 [4], with MDA-MB-231 [5] and in the experiment on MDA-MB-231 [6] was inactive. Besides, the outcome in the experiment with HT-29 [7] and in the experiment on HT-29 [8] was inactive.
